Tested on: HaCaT cells
Assay: Proliferation of HaCaT keratinocytes, CCK-8
Assay type: cell-based, human
Conditions: 100 μM, positive control, 72 h, 0.4 % serum
How it was run: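 HaCaT keratinocytes, grown at 37 °C in DMEM with 10 % (v/v) FBS, were seeded at 5 × 10^3 cells/well and cultured for 24 h. They were then serum-starved for 24 h in DMEM with 0.4 % serum and exposed to test sample in the same medium for 72 h. After 2 h in 10 % CCK-8, A450 was read. Proliferative activity = (A2−A1)/(A3−A1) × 100 %, against untreated cells and cell-free blank; mean ± SD, n = 3.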

B1: Epidermal growth factor (protein, UniProt P01133 23-1207, looked up)
Pro-epidermal growth factor: PQHWSCPEGTLAGNGNSTCVGPAPFLIFSHGNSIFRIDTEGTNYEQLVVDAGVSVIMDFHYNEKRIYWVDLERQLLQRVFLNGSRQERVCNIEKNVSGMAINWINEEVIWSNQQEGIITVTDMKGNNSHILLSALKYPANVAVDPVERFIFWSSEVAGSLYRADLDGVGVKALLETSEKITAVSLDVLDKRLFWIQYNREGSNSLICSCDYDGGSVHISKHPTQHNLFAMSLFGDRIFYSTWKMKTIWIANKHTGKDMVRINLHSSFVPLGELKVVHPLAQPKAEDDTWEPEQKLCKLRKGNCSSTVCGQDLQSHLCMCAEGYALSRDRKYCEDVNECAFWNHGCTLGCKNTPGSYYCTCPVGFVLLPDGKRCHQLVSCPRNVSECSHDCVLTSEGPLCFCPEGSVLERDGKTCSGCSSPDNGGCSQLCVPLSPVSWECDCFPGYDLQLDEKSCAASGPQPFLLFANSQDIRHMHFDGTDYGTLLSQQMGMVYALDHDPVENKIYFAHTALKWIERANMDGSQRERLIEEGVDVPEGLAVDWIGRRFYWTDRGKSLIGRSDLNGKRSKIITKENISQPRGIAVHPMAKRLFWTDTGINPRIESSSLQGLGRLVIASSDLIWPSGITIDFLTDKLYWCDAKQSVIEMANLDGSKRRRLTQNDVGHPFAVAVFEDYVWFSDWAMPSVMRVNKRTGKDRVRLQGSMLKPSSLVVVHPLAKPGADPCLYQNGGCEHICKKRLGTAWCSCREGFMKASDGKTCLALDGHQLLAGGEVDLKNQVTPLDILSKTRVSEDNITESQHMLVAEIMVSDQDDCAPVGCSMYARCISEGEDATCQCLKGFAGDGKLCSDIDECEMGVPVCPPASSKCINTEGGYVCRCSEGYQGDGIHCLDIDECQLGEHSCGENASCTNTEGGYTCMCAGRLSEPGLICPDSTPPPHLREDDHHYSVRNSDSECPLSHDGYCLHDGVCMYIEALDKYACNCVVGYIGERCQYRDLKWWELRHAGHGQQQKVIVVAVCVVVLVMLLLLSLWGAHYYRTQKLLSKNPKNPYEESSRDVRSRRPADTEDGMSSCPQPWFVVIKEHQDLKNGGQPVAGEDGQAADGSMQPTSWRQEPQLCGMGTEQGCWIPVSSDKGSCPQVMERSFHMPSYGTQTLEGGVEKPHSLLSANPLWQQRALDPPHQMELTQ
modifications: Pro-epidermal growth factor
cell viability (proliferation of HaCaT keratinocytes): 106.76%

From publication PMC11261800 (Heliyon, 2024)
